Experimental findings from ChEMBL document CHEMBL4261529, “Rational design and optimization of selenophenes with basic side chains as novel potent selective estrogen receptor modulators (SERMs) for breast cancer therapy” (Medchemcomm, 2017) are described below.

Each structure is given as a SMILES string. pEC50, pIC50: −log10 of the molar value. The source made the active and inactive calls. The calls are words filed in the database; no cut-off is given here.

For assay [1], the target named is T1, Estrogen receptor (Homo sapiens, UniProt P03372).
T1 sequence (P03372 whole entry): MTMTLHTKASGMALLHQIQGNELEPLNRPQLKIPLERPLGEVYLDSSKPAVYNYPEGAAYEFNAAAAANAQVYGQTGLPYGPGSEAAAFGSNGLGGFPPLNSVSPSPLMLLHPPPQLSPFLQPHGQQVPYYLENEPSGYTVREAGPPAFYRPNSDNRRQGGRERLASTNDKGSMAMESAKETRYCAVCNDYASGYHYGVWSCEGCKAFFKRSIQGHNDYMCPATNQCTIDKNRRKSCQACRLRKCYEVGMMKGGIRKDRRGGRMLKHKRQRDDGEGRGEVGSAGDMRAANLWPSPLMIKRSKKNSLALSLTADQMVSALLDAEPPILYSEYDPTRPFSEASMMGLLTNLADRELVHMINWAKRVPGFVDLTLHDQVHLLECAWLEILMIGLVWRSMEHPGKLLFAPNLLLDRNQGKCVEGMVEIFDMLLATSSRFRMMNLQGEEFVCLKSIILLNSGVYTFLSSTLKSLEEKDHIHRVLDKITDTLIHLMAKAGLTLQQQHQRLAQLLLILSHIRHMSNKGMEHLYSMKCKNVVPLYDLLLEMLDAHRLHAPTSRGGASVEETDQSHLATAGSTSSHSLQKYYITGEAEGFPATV
Kind of assay: Antagonist activity at ERalpha (unknown origin) expressed in HEK293T cells assessed as inhibition of 17beta-estradiol stimulated transcriptional activity after 24 hrs by dual luciferase reporter gene assay. Format: cell-based.

A further assay is filed under the species Homo sapiens. Kind of assay: Ratio of relative binding affinity for human ERalpha LBD to relative binding affinity to human ERbeta LBD.
Assay [2] deals with T2, Estrogen receptor beta (Homo sapiens, UniProt Q92731). Kind of assay: Antagonist activity at ERbeta (unknown origin) expressed in HEK293T cells assessed as inhibition of 17beta-estradiol stimulated transcriptional activity after 24 hrs by dual luciferase reporter gene assay. The class given is cell-based. The method in brief:
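HEK293T cells kept in DMEM with 10% FBS, plated in phenol red-free DMEM/10% FBS. Calcium phosphate co-transfection with 300 ng 3×ERE-luciferase reporter and 100 ng ERβ expression vector. Next day, cells stimulated with 10 nM estradiol plus increasing compound doses (up to 10–5 M), in triplicate. Luciferase read after 24 h.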
(In general: A reporter such as luciferase makes a cellular process visible.)

Assay [3] concerns the target T1, Estrogen receptor. Description: Agonist activity at ERalpha (unknown origin) expressed in HEK293T cells assessed as transcriptional activity after 24 hrs by dual luciferase reporter gene assay. The class given is cell-based.
For assay [4], the target named is T3, Estrogen receptor (Homo sapiens) (UniProt P03372).
T3 sequence (whole entry): T1 sequence (P03372 whole entry)
Description: Binding affinity to human ERalpha LBD expressed in Escherichia coli BL21(DE3) after 2 hrs by fluorescence tracer coumestrol based competitive fluorometric binding assay relative to 17beta-estradiol.

Assay [5] concerns the target T2, Estrogen receptor beta. Description: Binding affinity to human ERbeta LBD expressed in Escherichia coli BL21(DE3) after 2 hrs by fluorescence tracer coumestrol based competitive fluorometric binding assay relative to 17beta-estradiol.
In assay [6] the target is T2, Estrogen receptor beta. Kind of assay: Antagonist activity at ERbeta (unknown origin) expressed in HEK293T cells assessed as inhibition of 17beta-estradiol stimulated transcriptional activity after 24 hrs by dual luciferase reporter gene assay relative to 17beta-estradiol. Format: cell-based. Put shortly: (§1)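 ERβ expression vector (100 ng) plus 300 ng 3×ERE-luciferase reporter, calcium phosphate transfection into HEK293T cells plated in phenol red-free DMEM with 10% FBS. Next day, treated in triplicate with increasing doses (up to 10–5 M). For antagonist mode, 10 nM estradiol was co-added. Luciferase read 24 h later.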

Assay [7] has as its system MCF7. Description: Antiproliferative activity against human MCF7 cells after 72 hrs by MTT assay. Format: functional, cell-based. The following applies: MCF7, 72 h. The method in brief: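 MCF-7 (ATCC), kept in DMEM with 10% FBS, were treated in triplicate for 72 h. IC50 is the average of at least three independent experiments ± SD.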
For orientation: Tetrazolium dyes change colour on reduction, which living cells bring about.

The test system of assay [8] is MCF7. Description: Antiproliferative activity against human MCF7 cells at 50 uM after 5 days in presence of 10 nM 17beta-estradiol by MTT assay. The class given is functional, cell-based. The method in brief: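 MCF-7 cells were given 50 μM compound with or without 10 nM E2 and cultured 5 days. Viability was expressed relative to untreated cells set at 100%. Mean of three separate experiments ± range.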

Assay [9] deals with T2, Estrogen receptor beta. Kind of assay: Agonist activity at ERbeta (unknown origin) expressed in HEK293T cells assessed as transcriptional activity after 24 hrs by dual luciferase reporter gene assay relative to 17beta-estradiol. Format: cell-based. The method in brief: as §1
Assay [10] concerns the target T2, Estrogen receptor beta. Kind of assay: Agonist activity at ERbeta (unknown origin) expressed in HEK293T cells assessed as transcriptional activity after 24 hrs by dual luciferase reporter gene assay. The class given is cell-based. Put shortly:
as §1

T2 sequence (Q92731 whole entry): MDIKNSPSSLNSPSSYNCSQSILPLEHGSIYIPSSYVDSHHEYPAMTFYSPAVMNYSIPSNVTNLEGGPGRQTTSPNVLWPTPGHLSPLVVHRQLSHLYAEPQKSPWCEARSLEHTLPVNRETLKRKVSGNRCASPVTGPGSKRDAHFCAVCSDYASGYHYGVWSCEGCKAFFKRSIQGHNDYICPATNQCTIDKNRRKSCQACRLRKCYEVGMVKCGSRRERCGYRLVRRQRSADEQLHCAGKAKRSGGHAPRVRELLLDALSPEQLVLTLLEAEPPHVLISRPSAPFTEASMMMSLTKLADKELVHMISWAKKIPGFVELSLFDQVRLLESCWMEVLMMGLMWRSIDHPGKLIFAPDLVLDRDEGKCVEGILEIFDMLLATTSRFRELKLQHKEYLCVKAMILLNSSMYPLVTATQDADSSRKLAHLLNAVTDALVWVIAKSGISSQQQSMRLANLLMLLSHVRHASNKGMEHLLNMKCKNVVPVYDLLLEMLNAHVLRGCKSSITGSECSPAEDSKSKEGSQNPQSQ

Take `Cc1cc(O)ccc1-c1ccc(-c2ccc(OCCN3CCCCC3)cc2C)[se]1`: the pIC50 at Estrogen receptor [1] is 7.39; at Estrogen receptor beta [2], 5.91; in the assay on MCF7 [7] it was 4.60. Besides, the Ratio in the assay listed under Homo sapiens was below 0.1. Also, at Estrogen receptor [3], the pEC50 was 5.63. For the same compound, the RBA in assay [4] was below 0.1%; at Estrogen receptor beta [5], 0.62%. Moreover, the Efficacy at Estrogen receptor beta [6] was found to be 78.3%.
For the compound `Oc1ccc(-c2cc(-c3ccc(OCCN4CCCC4)cc3)c(-c3ccc(O)cc3)[se]2)cc1`, the pIC50 at Estrogen receptor [1] was 6.01; on Estrogen receptor beta [2], 6.32; in the assay on MCF7 [7], 5.31. In addition, the Ratio in the assay listed under Homo sapiens came out at 0.18. The result in the assay with MCF7 [8] was inactive. For the same compound, the RBA was found to be 3.14% in assay [4] and 16.7% on Estrogen receptor beta [5]. For the same compound, on Estrogen receptor beta [6], the Efficacy was 49.2%.
Take `Oc1ccc(-c2ccc(-c3ccc(OCCN4CCCC4)cc3)[se]2)cc1`: the figures for the pIC50 at Estrogen receptor [1], on Estrogen receptor beta [2] and in the assay with MCF7 [7] were 5.92, 5.90 and 5.24, respectively. Also, the Ratio in the assay filed under Homo sapiens worked out at 12.2. For the same compound, in the assay on MCF7 [8], the result was inactive. The pEC50 at Estrogen receptor [3] is 6.66. Besides, the RBA in [4] stood at 12.4%; on Estrogen receptor beta [5] it was 1.02%. On Estrogen receptor beta [6], the Efficacy was determined as 83.9%.
Consider `Oc1ccc(-c2ccc(-c3ccc(OCCN4CCCC4)cc3F)[se]2)c(F)c1`, for which the Ratio in the assay listed under Homo sapiens is above 10. Further, the pIC50 on Estrogen receptor beta [2] was 5.95; with MCF7 [7], below 4.00. Moreover, the pEC50 at Estrogen receptor [3] is 6.87. The RBA in assay [4] was 0.76%; on Estrogen receptor beta [5], below 0.1%. Further, the Efficacy at Estrogen receptor beta [6] was 92.1%.
As to `Cc1cc(O)ccc1-c1ccc(-c2ccc(OCCN3CCCC3)cc2C)[se]1`, the negative-log IC50 (pIC50) was 6.06 on Estrogen receptor [1], 6.84 at Estrogen receptor beta [2] and 4.27 in the assay on MCF7 [7]. In addition, the Ratio in the assay filed under Homo sapiens was found to be 3.37. Further, the Efficacy on Estrogen receptor beta [9] is 72.3%; at Estrogen receptor beta [6] it was 4.6%. For the same compound, at Estrogen receptor beta [10], the pEC50 was 6.62. Further, the RBA was found to be 1.96% in assay [4] and 0.58% on Estrogen receptor beta [5].
For the compound `Oc1ccc(-c2c[se]cc2-c2ccc(OCCN3CCCCC3)cc2)cc1`, the pIC50 on Estrogen receptor [1] was 5.80; on Estrogen receptor beta [2], 6.35; in the assay on MCF7 [7], 5.09. For the same compound, the Ratio in the assay filed under Homo sapiens is 3.3. In the assay on MCF7 [8], the outcome was inactive. The Efficacy on Estrogen receptor beta [9] is 53.5%; at Estrogen receptor beta [6] it was 22.8%. Moreover, the pEC50 on Estrogen receptor beta [10] is 5.94. The RBA in [4] turned out to be 7.58%; at Estrogen receptor beta [5], 2.35%.
In the case of `Oc1ccc(-c2c[se]cc2-c2ccc(OCCN3CCCC3)cc2)cc1`, the Ratio in the assay filed under Homo sapiens was 0.35. Moreover, the results for the pIC50 on Estrogen receptor beta [2] and in the assay on MCF7 [7] were 6.99 and below 4.00, respectively. The pEC50 on Estrogen receptor [3] was 6.00. Besides, the RBA in assay [4] was determined as 2.06%; at Estrogen receptor beta [5], 5.92%. For the same compound, the Efficacy on Estrogen receptor beta [6] amounted to 46.7%.
`Cc1cc(O)ccc1-c1c[se]cc1-c1ccc(OCCN2CCCCC2)cc1C`: the results for the pIC50 at Estrogen receptor [1], at Estrogen receptor beta [2] and with MCF7 [7] were 6.63, 5.87 and 4.80, respectively. Also, in the assay listed under Homo sapiens, the Ratio came to 0.05. Besides, the pEC50 at Estrogen receptor [3] was 6.80. Also, the RBA amounted to 0.56% in assay [4] and 10.2% on Estrogen receptor beta [5]. At Estrogen receptor beta [6], the Efficacy was 43.4%.
Consider `Oc1ccc(-c2cc(-c3ccc(OCCN4CCCCC4)cc3)c(-c3ccc(O)cc3)[se]2)cc1`, for which the pIC50 on Estrogen receptor [1] was 6.11; at Estrogen receptor beta [2], 5.27; in the assay with MCF7 [7], 5.15. For the same compound, in the assay filed under Homo sapiens, the Ratio is above 10. Besides, the pEC50 at Estrogen receptor [3] was 5.74. Moreover, the RBA in assay [4] is 4.59%; at Estrogen receptor beta [5] it was below 0.1%. Further, the Efficacy on Estrogen receptor beta [6] worked out at 33.8%.
For `Cc1cc(-c2c[se]cc2-c2ccc(OCCN3CCCC3)c(C)c2)ccc1O`, the pIC50 on Estrogen receptor [1] was 6.08; on Estrogen receptor beta [2], 8.30; in the assay with MCF7 [7], 4.89. In addition, in the assay filed under Homo sapiens, the Ratio worked out at 0.34. Moreover, the Efficacy stood at 20.8% at Estrogen receptor beta [9] and 34.1% on Estrogen receptor beta [6]. In addition, the pEC50 on Estrogen receptor [3] was 6.94. The RBA turned out to be 2.03% in assay [4] and 5.92% on Estrogen receptor beta [5].

Usually pIC50 stands for the IC50 on a negative log10 scale, so that one unit is a factor of ten. For orientation: pEC50 means −log10 of the EC50, conventionally taken in molar units.
